Assay outcomes (PubChem)
procasp3 activ – activates human procaspase-3 | P42574 | recombinant procaspase-3 D3A, Ac-DEVD-pNA absorbance 405 nm | activation, % at 8.5 µM | hit rate 0.11% among 330,000 | AID 463141;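 active = activation above the mean of all tested compounds plus 3 SD, cut at about 21% in these data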;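 note: 0% = DMSO alone and 100% = DMSO wells spiked with extra 5 µM PC-3 D3A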
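Test system: Procaspase-3 D3A mutant, all three cleavage aspartates alanine | Dosing: Single dose, 8.5 µM nominal compound, 0.8% DMSO | Schedule: 1 h preincubation, 2 h reaction | Technique: 405 nm absorbance of p-nitroaniline, reads at 0 and 120 min | Repeats: One well per compound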
PolyA inh – blocks polyadenylation in yeast reporter cells; activity score, % at 12 µM; hit rate 0.02% among 300,000; S. cerevisiae SKY197-pL101 polyadenylation reporter, beta-gal luminescence; efflux-impaired pdr1/pdr3 knockout yeast; score 100 = 6 SD above DMSO; AID 1875;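 active = lowest replicate activity score at least 50, where 100 means six control SD above control mean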;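 note: yeast exposed to compound for 9 h at 30 °C; higher score means more reporter readthrough which indicates perturbed polyadenylation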
proCasp7 act – counter-screen for procaspase-3 activators: activators of human procaspase-7 | recombinant procaspase-7, Ac-DEVD-pNA absorbance 405 nm; D23A/D198A/D206A triple mutant, cannot self-cleave; scale: DMSO 0, 5 µM enzyme 100 | P55210 | hit rate 0.093% among 330,000 | activation, % at 8.5 µM;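 active = percent activation above the screen-wide mean plus 3 SD, cut at about 25% in these data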
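Material: Procaspase-7 triple mutant (PC-7 D3A) | Quantity: 2 µM procaspase-7 mutant as dispensed | Reagent: DEVD-pNA substrate | Times: 1 h preincubation, 2 h reaction | Technique: 405 nm absorbance of p-nitroaniline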
AHR act – activators of human aryl hydrocarbon receptor; P35869; AHR-responsive luciferase reporter cells, luminescence; activation, % at 5 µM; hit rate 2.5% among 320,000; in the data active = activation above about 47%;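 note: 0% = vehicle wells and 100% = reference agonist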
Starred values were filed as active, the others as inactive; . = no result shown. Shown are actives, neighbours in structure and some others; about 2.6% of the full set was active somewhere.

SMILES | procasp3 activ | PolyA inh | proCasp7 act | AHR act
COc1ccccc1C(=O)N=c1sc2c(C)ccc(OC)c2n1C | 0 | -9 | 8 | 62*
O=C1c2ccccc2CC1Sc1nnc(-c2ccncc2)o1 (stereo not drawn) | -25 | 10 | -30 | 63*
O=C1Nc2ccc(Br)cc2C12NNc1ccccc1O2 (stereo not drawn) | -10 | -23 | -7 | 60*
CCCc1cnc(N2CCN(C(=O)c3ccccc3)CC2)nc1 | 3 | -25 | 5 | 0
COc1ccc(CCNC(=O)CSc2nc3ncccc3[nH]2)c(OC)c1 | -1 | -2 | 8 | 9
Cc1ccc(N(C(=O)c2csnn2)C(C(=O)NCc2ccccc2)c2cccnc2)cc1 (stereo not drawn) | -9 | 6 | 7 | 0
Cn1c2ccccc2n2c(=O)c(Cl)c(-c3ccccc3)c(C#N)c12 | -10 | -20 | 3 | 59*
Cc1cc(C)c(C#N)c(SCc2nc3ccccc3c(=O)[nH]2)n1 | -5 | -15 | -4 | 51*
Cc1cccc(OCc2nc3ccccc3n2C)c1 | -3 | -8 | -3 | -8
CC(C)CCN1C(=O)c2ccc(C(=O)Nc3ccc(Br)cc3C(=O)O)cc2C1=O | 12 | 0 | 14 | 1
COc1ccc2nc(C)cc(NCc3ccc(F)cc3)c2c1 | 1 | 8 | 9 | 21
CC(=O)c1cccc(NC(=O)Nc2cccnc2)c1 | 2 | -10 | 9 | 65*
O=C(CN1C(=O)COc2ccccc21)c1ccc(Cl)cc1 | -2 | 3 | -5 | 50*
CCOC(=O)Cc1c(C)nc2c(-c3ccc(Cl)cc3)c(C)[nH]n2c1=O | -1 | -5 | 6 | 5
CCC1(CC)NC(=O)N(CC(=O)OCc2nc3cc(C(=O)OC)ccc3c(=O)[nH]2)C1=O | -1 | . | -3 | -2
COc1ccc(-c2nc3ccccc3o2)cc1NC(=O)c1ccc(Br)o1 | -1 | -3 | -7 | 77*
Cc1cc(-c2ccccc2)nc2cc(C(=O)NCCCn3ccnc3)nn12 | -6 | -4 | 5 | 66*
Cc1[nH]c2ccccc2c1/C=N/NC(=O)c1cccc([N+](=O)[O-])c1 | 5 | 3 | 1 | 48*
COc1ccc(C)cc1Nc1nc(N)c2cc(OC)c(OC)cc2n1 | 11 | 2 | -11 | 62*
O=C(NCc1ccco1)C1CCN(C(=O)c2ccc([N+](=O)[O-])cc2)CC1 | -17 | -1 | -11 | 2
OCCOCCn1c(CCNc2nc(-c3ccc(Cl)cc3)cs2)nc2cc(Cl)c(Cl)cc21 | -1 | -19 | 1 | 59*
COc1ccc(OC)c(/C=C/C(=O)OCC(=O)c2c(N)n(C)c(=O)n(C)c2=O)c1 | 7 | 10 | 8 | 1
CCOC(=O)c1c(C)[nH]c(C)c1C(=O)CSc1ncccn1 | -4 | 4 | -24 | 78*
NNC(=O)c1ccc(COc2ccc3c(c2)CCC3)o1 | 1 | -1 | 8 | 59*
CCCN(C(=O)Cc1csc(-c2ccccc2)n1)C1CCS(=O)(=O)C1 (stereo not drawn) | 7 | . | 5 | 1
SMILES | procasp3 activ | PolyA inh | proCasp7 act | AHR act
Cc1cccc(N2CCc3c2nc2ccc(Br)cc2c3N)c1 | -9 | -11 | -27 | 108*
COc1ccc(C(=O)Nc2cccc3nc(C)ccc23)c(OC)c1 | -2 | 3 | -7 | 72*
Cc1[nH]c2ccccc2c1/C=N/NC(=O)CNC(=O)c1cccs1 | 0 | 34 | 7 | 9
Cc1noc(C)c1C(=O)OCC(=O)C12CC3CC(CC(C3)C1)C2 | -1 | -3 | 7 | 0
CCCN(C(=O)CSc1nc(C2CC2)n(-c2ccccc2)n1)C1CCS(=O)(=O)C1 (stereo not drawn) | 2 | . | -9 | 0
COc1ccccc1NC(=O)c1cc2ccccc2nc1C | -4 | 8 | -7 | 57*
